Experimental data as given in ChEMBL document CHEMBL3132832, “Design of Potential Bisubstrate Inhibitors against Mycobacterium tuberculosis (Mtb) 1-Deoxy-D-Xylulose 5-Phosphate Reductoisomerase (Dxr)-Evidence of a Novel Binding Mode” (Medchemcomm, 2013).
pIC50: −log10 of the molar value. ≈ marks a conversion by molar mass, not a printed value. Calls of active or inactive are those of the source. No cut-off for these calls is given here.

Tests used:
[1] = Inhibition of His-tagged Mycobacterium tuberculosis DXR expressed in Escherichia coli BL21(DE3) using DXP as substrate assessed as oxidation of NADPH preincubated for 10 mins followed by NADPH and substrate addition by spectrophotometric analysis
In short: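 Activity was read spectrophotometrically at 37 °C as NADPH oxidation. Enzyme was preincubated with inhibitor for 10 min at 37 °C before substrate. Run in duplicate. IC50 came from nonlinear regression of dose-response plots.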

[2] = system: Mycobacterium tuberculosis; test: Antitubercular activity against Mycobacterium tuberculosis H37Rv ATCC 27294 after 2 weeks; assay type: functional; conditions: H37Rv ATCC 27294, 336 h
In short: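 Mtb H37Rv was grown to OD 0.5 in 7H9 with 0.05% Tween-80, 0.2% glycerol and ADC, then diluted 1:1000. Inhibitors from 50 mg/mL DMSO stocks were serially 2-fold diluted (eight dilutions). Three independent measurements.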

[3] = system: Mycobacterium tuberculosis; test: Competitive inhibition of His-tagged Mycobacterium tuberculosis DXR expressed in Escherichia coli BL21(DE3) using DXP as substrate at 5 to 50 uM by Lineweaver-Burk plot analysis in presence of NADPH
In short: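 For mode of inhibition versus DXP, purified His-tagged Mtb Dxr was run at 37 °C with NADPH fixed at 150 µM or 30 µM depending on inhibitor. Enzyme and inhibitor were preincubated 10 min at 37 °C before substrate. NADPH oxidation was followed spectrophotometrically. Duplicates were analysed by Lineweaver-Burk plots.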

[4] = system: Mycobacterium tuberculosis; test: Uncompetitive inhibition of His-tagged Mycobacterium tuberculosis DXR expressed in Escherichia coli BL21(DE3) using DXP as substrate at 5 to 50 uM by Lineweaver-Burk plot analysis in presence of 0.01 to 0.05 uM NADPH
[5] = system: Mycobacterium tuberculosis; test: Inhibition of His-tagged Mycobacterium tuberculosis DXR expressed in Escherichia coli BL21(DE3) using DXP as substrate assessed as residual activity at 100 uM preincubated for 10 mins followed by NADPH and substrate addition by spectrophotometric analysis relative to control
In short: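 IMAC-purified His-tagged Mtb Dxr was tested with inhibitor at 100 μM, preincubated 10 min at 37 °C before substrate. NADPH oxidation was followed spectrophotometrically at 37 °C. Inhibition is relative. Duplicate assays.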

[6] = system: Mycobacterium tuberculosis; test: Noncompetitive inhibition of His-tagged Mycobacterium tuberculosis DXR expressed in Escherichia coli BL21(DE3) using DXP as substrate at 5 to 50 uM by Lineweaver-Burk plot analysis in presence of 0.01 to 0.05 uM NADPH

Row | Structure (SMILES) | pIC50 [1] | MIC99 [2] | Activity [5] | other results
1 | CC(=O)N(CCCP(=O)(O)O)OCc1ccc(C(C)C)cc1 | 4.32 |  |  | 
2 | CCOP(=O)(CCCN(O)C(=O)CCCc1ccccc1)OCC |  | 200 µg/mL (≈ 560 µM) |  | 
3 | O=C(Cc1ccccc1)N(O)CCCP(=O)(O)O | 4.57 |  |  | 
4 | CC(=O)N(O)CCCP(=O)([O-])O.[Na+] | 5.62 | > 500 µg/mL |  | inhibition [3]: Active; inhibition [4]: Active
5 | CC(=O)N(CCCP(=O)(O)O)OCCc1ccccc1 |  |  | 81.5% | 
6 | O=C(CCCc1ccccc1)N(O)CCCP(=O)([O-])O.[Na+] | 4.75 | > 200 µg/mL |  | inhibition [3]: Active; inhibition [6]: Active
7 | O=C(C1CCCCC1)N(O)CCCP(=O)(O)O |  |  | 80% | 
8 | CCOP(=O)(CCCN(O)C=O)OCC |  | 250 µg/mL (≈ 1050 µM) |  | 
9 | O=CN(O)CCCP(=O)(O)O [FOSMIDOMYCIN] |  | > 500 µg/mL |  | 
10 | CC(=O)N(CCCP(=O)(O)O)OCCCc1ccccc1 |  |  | 77.5% | 
11 | CC(=O)N(CCCP(=O)(O)O)OCC1CCCCC1 |  |  | 83.5% | 
